# Test results published in ChEMBL document CHEMBL1142109, “Arzanol, an anti-inflammatory and anti-HIV-1 phloroglucinol alpha-Pyrone from Helichrysum italicum ssp. microphyllum” (J Nat Prod, 2007).
# Calls of active or inactive are those of the source. No cut-off for these calls is given here.
# Tests used:
# Homo sapiens = species: Homo sapiens; test: (§1) Inhibition of TNFalpha activated NF-kappaB dependent transactivation of HIV-1 LTR Luc in 5.1 cells; format: cell-based
# In short: (§2)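 A T cell line stably carrying HIV-1 LTR-driven luciferase was preincubated with increasing concentrations for 30 min, then stimulated with TNFα (2 ng/mL) for 6 h. Cells were lysed in Tris-phosphate buffer pH 7.8 with Triton X-100. Luciferase was read and normalized to Bradford protein (RLU/µg) after subtracting lysis-buffer background. Results are fold induction over untreated cells, with at least three repeats.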
# [1] = as §1; format: cell-based; conditions: Homo sapiens; in short: as §2
# Monocyte [2] = test: Inhibition of IL6 production in LPS-stimulated human primary monocytes by ELISA; format: functional
# In short: (§3)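 Primary monocytes from healthy donors were seeded at (1-2) × 10^6 cells/well at 37 °C/5% CO2. Nonadherent cells were removed and the medium replaced with RPMI-1640 plus 1% human serum. Cells were preincubated with increasing compound concentrations for 30 min, then stimulated with LPS (10 ng/mL) for 24 h. Supernatants were cleared at 10000g for 10 min. Cytokines were measured by ELISA and PGE2 by EIA.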
# [3] = test system: Human immunodeficiency virus 1; test: Inhibition of VSV-pseudotyped HIV1 replication in Jurkat T cells; format: functional, organism-based
# In short: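 Jurkat T cells (10^6/mL) pretreated 30 min with increasing concentrations before infection with VSV-pseudotyped pNL4-3.Luc.R-E- virus (Env-, Vpr-; stock made in 293T cells), 200 ng HIV-1 gag p24 per culture. After 24 h the cells were washed twice in PBS and luciferase activity in the lysates was read as % of infected untreated cells. Mean ± SD of three independent experiments.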
# Monocyte [4] = test: Inhibition of PGE2 production in LPS-stimulated human primary monocytes by ELISA; format: functional; in short: as §3
# Monocyte [5] = test: Inhibition of IL8 production in LPS-stimulated human primary monocytes by ELISA; format: functional
# Monocyte [6] = test: Inhibition of IL1-beta production in LPS-stimulated human primary monocytes by ELISA; format: functional; in short: as §3
# Monocyte [7] = test: Inhibition of TNFalpha production in LPS-stimulated human primary monocytes by ELISA; format: functional; in short: as §3
structure (smiles),measurement,setting,value
CCC(C)C(=O)C(C)c1oc(=O)c(C)c(O)c1C (stereo not drawn),Activity,Homo sapiens,inactive
C=C(COC(C)=O)[C@@H]1Cc2cc(C(C)=O)ccc2O1,Activity,Homo sapiens,inactive
C=C(CO)[C@@H]1Cc2cc(C(C)=O)ccc2O1,Activity,Homo sapiens,inactive
C=C(CO)[C@H]1Oc2ccc(C(C)=O)cc2[C@H]1OC(C)=O,Activity,Homo sapiens,inactive
CCc1oc(=O)c(Cc2c(O)c(CC=C(C)C)c(O)c(C(C)=O)c2O)c(O)c1C [ARZANOL],IC50,[1],5 µM
same,IC50,Monocyte [2],13.3 µM
same,Activity,[3],Dose-dependent effect
same,IC50,Monocyte [4],18.7 µM
same,IC50,Monocyte [5],21.8 µM
same,IC50,Monocyte [6],5.6 µM
same,IC50,Monocyte [7],9.2 µM
C=C(COC(C)=O)[C@H]1Oc2ccc(C(C)=O)cc2[C@H]1OC(C)=O,Activity,Homo sapiens,inactive
CCc1oc(=O)c(Cc2c(O)c(C)c(CC)oc2=O)c(O)c1C [HELIPYRONE],IC50,[1],8.7 µM
